Source: PubChem
An excerpt weighted towards active compounds, which were near 3.1% of everything screened.
KCNQ1 inh – human KCNQ1 channel inhibition | P51787 | CHO-K1 KCNQ1, FluxOR thallium flux fluorescence; stronger effect = higher value | B-score at 10 µM | actives 1.3% (n = 310,000);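 active means compounds whose thallium flux B-score, printed positive for inhibition, exceeds three library SD while starting fluorescence stays within three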;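 further: channel opened by potassium depolarization with thallium stimulus after 20 min compound exposure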
KCNK3 inh – human KCNK3 channel inhibition, primary screen; O14649; CHO-KCNK3 thallium flux, FluxOR fluorescence; stronger effect = lower value; actives 0.84% (n = 340,000); B-score at 10 µM; AID 602410;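 active means B-score under library mean minus 4 SD, starting fluorescence ratio at most library mean plus 5 SD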;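 further: more negative B-score means stronger inhibition of thallium flux through KCNK3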
KCNK9 block – blocks the human KCNK9 two-pore domain potassium channel; AID 488922; Q9NPC2; actives 1.2% (n = 310,000); B-score at 10 µM; HEK293 KCNK9, FluxOR thallium flux fluorescence; stronger effect = lower value;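 active means ratio B-score over 3 SD below the library mean, with starting fluorescence within 5 SD of its mean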;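 further: negative B-score means less thallium flux so channel inhibition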
hERG rescue – hERG (human) protection from proarrhythmic block | Q12809 | CHO-hERG, FluxOR thallium flux, dofetilide IC70 present | activation (rescue from dofetilide block), less the hit threshold, % at 10 µM | actives 0.51% (n = 310,000) | AID 1511;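 active means activation above the mean of controls blocked by dofetilide plus 5 SD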;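 further: thallium influx through hERG after potassium depolarization seen as dye fluorescence rise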
Target sequence (Q12809 whole entry, looked up): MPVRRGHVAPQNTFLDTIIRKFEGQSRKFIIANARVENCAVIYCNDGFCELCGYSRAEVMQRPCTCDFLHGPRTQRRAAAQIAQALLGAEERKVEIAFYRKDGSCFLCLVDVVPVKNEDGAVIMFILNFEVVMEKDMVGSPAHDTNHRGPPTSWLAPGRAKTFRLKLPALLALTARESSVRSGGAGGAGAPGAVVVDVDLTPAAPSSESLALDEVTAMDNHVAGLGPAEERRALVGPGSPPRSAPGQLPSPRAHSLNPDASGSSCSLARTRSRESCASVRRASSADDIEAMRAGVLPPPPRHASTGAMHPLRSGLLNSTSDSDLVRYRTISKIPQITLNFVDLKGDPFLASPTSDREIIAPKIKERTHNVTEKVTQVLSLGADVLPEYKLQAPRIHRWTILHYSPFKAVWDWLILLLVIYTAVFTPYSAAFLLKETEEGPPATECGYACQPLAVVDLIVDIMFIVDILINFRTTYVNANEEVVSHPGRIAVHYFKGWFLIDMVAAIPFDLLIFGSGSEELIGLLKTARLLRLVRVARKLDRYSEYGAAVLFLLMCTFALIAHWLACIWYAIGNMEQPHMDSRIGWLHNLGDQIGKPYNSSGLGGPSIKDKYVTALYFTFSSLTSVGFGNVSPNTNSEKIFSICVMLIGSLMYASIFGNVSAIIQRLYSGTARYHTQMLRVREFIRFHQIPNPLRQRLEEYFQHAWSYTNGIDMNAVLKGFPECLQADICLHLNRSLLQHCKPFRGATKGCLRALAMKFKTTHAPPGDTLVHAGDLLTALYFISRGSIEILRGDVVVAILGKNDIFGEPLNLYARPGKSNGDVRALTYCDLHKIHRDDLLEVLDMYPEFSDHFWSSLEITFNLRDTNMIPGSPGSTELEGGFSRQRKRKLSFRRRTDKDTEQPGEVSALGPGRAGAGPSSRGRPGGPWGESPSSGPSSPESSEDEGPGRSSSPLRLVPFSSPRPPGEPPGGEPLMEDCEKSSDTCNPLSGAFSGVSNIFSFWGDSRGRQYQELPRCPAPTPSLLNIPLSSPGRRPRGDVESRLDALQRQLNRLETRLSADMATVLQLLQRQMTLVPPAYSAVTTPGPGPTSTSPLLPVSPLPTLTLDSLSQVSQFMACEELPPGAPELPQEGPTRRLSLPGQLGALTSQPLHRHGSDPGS
KCNQ1 pot – human KCNQ1 channel potentiation or activation; P51787; CHO-K1 KCNQ1, thallium flux FluxOR fluorescence; stronger effect = higher value; B-score at 10 µM; actives 0.35% (n = 310,000); AID 2648;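 active means fluorescence ratio B-score, a plate-corrected score, at least three library SD, with initial intensity B-score within 5 SD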
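Assay system: stable KCNQ1 CHO-K1 line; medium: assay buffer, equal DMSO in all wells; timing: 90 min dye loading and 20 min compound exposure, both at room temperature; technique: kinetic FluxOR thallium fluorescence, 10-s 1-Hz baseline, 110-s post-stimulus read; read-out basis: B score of baseline-normalized fluorescence ratio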
Each line names hits and unclear results; the compound was inactive in the other large screens.

C[C@@H]1Cc2c(O)c(O)cc(O)c2C(=O)O1	none
Cc1ccc(C)c(OCCC(=O)Nc2cc(S(=O)(=O)N3CCCCC3)ccc2C)c1	none (no result: KCNQ1 inh, KCNK9 block, hERG rescue, KCNQ1 pot)
Cc1cccc(-c2n[nH]c(=S)n2/N=C/c2cccs2)c1	KCNQ1 pot 9
CCOCCCNC(=O)c1ccc(OC2CCN(C(C)=O)CC2)c(OC)c1	none
Cc1ccccc1Cn1ccc(NC(=O)CCSc2nc(-c3ccco3)cc(C(F)(F)F)n2)n1	none
C=CCNC(=S)NNc1nc2c(c(=O)[nH]1)C1(CCCCC1)Cc1ccccc1-2	KCNQ1 inh 8
Cc1ccc(C)c(C(=O)OCC(=O)Nc2cccc(S(=O)(=O)N3CCCCC3)c2)c1	KCNK3 inh -9.59 (no result: KCNQ1 inh, KCNK9 block, hERG rescue, KCNQ1 pot)
Cn1c(NNC(=O)C(c2ccccc2)c2ccccc2)cc(=O)n(C)c1=O	hERG rescue 4.9
O=C1c2ccccc2C(=O)N1Cc1ccco1	none
Cc1c(CCC(=O)NCC(=O)NCC(=O)O)c(=O)oc2cc3oc4c(c3cc12)CCCC4	none
N#Cc1ccsc1NC(=O)c1ccc(Cl)c([N+](=O)[O-])c1	KCNQ1 inh 7
CC(=O)/C(=N/Nc1ccccc1[N+](=O)[O-])N1CCCc2ccccc21	KCNQ1 inh 7, KCNK9 block -7.1
O=C(N/N=C/c1ccccc1C(=O)O)c1ccccc1Br	hERG rescue 4.9
COC(=O)c1sccc1NC(=O)c1c(Cl)cccc1Cl	hERG rescue 4.7
Cc1ccc(C(=O)N/N=C/c2cccc(OC(=O)/C=C/c3ccco3)c2)cn1	none
COc1ccc(NC2CCCN(C(=O)CSc3ccccc3)C2)cc1 (stereo not drawn)	none
CC(=O)c1sc(NC(=O)c2cnc(Cl)c(Cl)c2)nc1C	KCNQ1 inh 9
O=C(O)CN1C(=O)c2cccc(Oc3ccc(Cl)cc3)c2C1=O	KCNK9 block -6.8
CCOCCOC(=O)c1cccc2c1-c1ccccc1C2=O	none
CCOC(=O)N1CCN(C(=O)c2cc3cc(OC)c(OC)cc3[nH]2)CC1	none
COc1ccccc1N1CCN(C(=O)CCCN2C(=O)c3cccc4cccc(c34)C2=O)CC1	KCNQ1 inh 6
O=C(NC(=S)N(CCO)Cc1ccccc1)c1cc(Br)ccc1Cl	hERG rescue 19
COc1ccc(-n2nnnc2/C=C\Nc2ccccc2C(=O)c2ccccc2)cc1	none
CCOc1ccc(NC(=S)NS(=O)(=O)c2cc(Br)ccc2OCC)cc1	hERG rescue 7.1
S=c1nc(C2CCCCC2)[nH]c2ccccc12	hERG rescue 10, KCNQ1 pot 22
Nc1nc(CSc2nnnn2-c2ccccc2)nc(N2CCCc3ccccc32)n1	KCNK3 inh -10.2 (no result: KCNQ1 inh, KCNK9 block, hERG rescue, KCNQ1 pot)
CC1CCCC(NC(=O)CSc2ncccn2)C1C (stereo not drawn)	none (no result: KCNQ1 inh, KCNK9 block, hERG rescue, KCNQ1 pot)
Cc1ccc(S(=O)(=O)NCC(c2ccco2)N2CCc3ccccc3C2)cc1 (stereo not drawn)	none
O=C(CCC(=O)c1cccs1)NCc1cccc(C(F)(F)F)c1	none
COCC1CCN(C(=O)CC2C(=O)NCCN2Cc2cccc(Oc3ccccc3)c2)CC1 (stereo not drawn)	none
COc1ccc(Cl)cc1NC(=O)C(C)OC(=O)C1=NNC(=O)CC1 (stereo not drawn)	none (no result: KCNQ1 inh, KCNK9 block, hERG rescue, KCNQ1 pot)
CCOC(=O)Cc1csc(NC(=S)NC(=O)c2ccc(F)cc2)n1	KCNQ1 pot 8
CC(C)N1C(=O)/C(=C/c2nc3ccccc3c(=O)n2-c2ccccc2)c2ccccc21	KCNQ1 inh 6
Cc1ccccc1NS(=O)(=O)c1cc(C(=O)NCCSC2CCCCC2)ccc1C	KCNK9 block -8
COc1ccc(N2C(=O)CSC23C(=O)N2CCCc4cccc3c42)cc1 (stereo not drawn)	none
Cc1cccc(NC(=O)C2CC(O)CN2C(=O)Oc2ccccc2)c1 (stereo not drawn)	none
Cc1ccc(-n2ncc3c(NNC(=O)c4cccs4)ncnc32)cc1	hERG rescue 5.7
Cc1cccc(OCCSc2nncn2C)c1	hERG rescue 9.8
CN(C(=O)c1cnccn1)c1nnc(-c2cnccn2)s1	hERG rescue 10
O=C(NCc1ccncc1)c1cc(C(=O)C2CCCCC2)c[nH]1	hERG rescue 6.2
